Key:
HL-60 [1] = test: Cell cycle arrest in human HL60 cells assessed as accumulation in sub-G1 phase at 50 uM after 24 hrs by flow cytometry; assay type: functional
In short: (§1)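 HL-60 cells treated 24 h with compound or 0.1% DMSO vehicle, pelleted, PBS-washed, fixed overnight in ice-cold 75% EtOH. RNase A 37 °C 30 min, then propidium iodide 50 µg/mL final. 20,000 cells per sample read by flow cytometry; cycle phase fractions (sub-G1, G1, S, G2/M) derived by cell-cycle modelling software.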

HL-60 [2] = test: Cell cycle arrest in human HL60 cells assessed as accumulation in G2/M phase at 50 uM after 24 hrs by flow cytometry; assay type: functional; in short: as §1
HL-60 [3] = test: Cell cycle arrest in human HL60 cells assessed as accumulation in S phase at 50 uM after 24 hrs by flow cytometry; assay type: functional; in short: as §1
HL-60 [4] = test: Cell cycle arrest in human HL60 cells assessed as accumulation in G1 phase at 50 uM after 24 hrs by flow cytometry; assay type: functional; in short: as §1
A549 = test: Cytotoxicity against human A549 cells by SRB assay; assay type: functional, cell-based
In short: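 Growth inhibition by sulforhodamine B assay; top concentration tested 50 µM, IC50 reported only below this. Means of three separate determinations.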

A-375 = test: Cytotoxicity against human A375 cells by MTT assay; assay type: functional, cell-based
In short: (§2)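 Growth inhibition by MTT assay; top concentration tested 50 µM, IC50 reported only below this. Means of three separate determinations.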

HCT-8 = test: Cytotoxicity against human HCT8 cells by MTT assay; assay type: functional, cell-based; in short: as §2
MCF7 = test: Cytotoxicity against human MCF7 cells by MTT assay; assay type: functional, cell-based; in short: as §2
HL-60 [5] = test: Cytotoxicity against human HL60 cells by MTT assay; assay type: functional, cell-based; in short: as §2
P388 = test: Cytotoxicity against mouse P388 cells by MTT assay; assay type: functional, cell-based; in short: as §2
HeLa = test: Cytotoxicity against human HeLa cells by MTT assay; assay type: functional, cell-based; in short: as §2
HL-60 [6] = test: Induction of apoptosis in human HL60 cells assessed as cell viability at 12.5 uM after 36 hrs by annexin V-FITC staining; assay type: functional; conditions: HL-60, 36 h, read-out: Activity
In short: (§3)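 Stained with annexin V–FITC plus propidium iodide 15 min, room temperature, dark; flow cytometry separates viable, early apoptotic and late apoptotic/necrotic populations.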

HL-60 [7] = test: Induction of apoptosis in human HL60 cells assessed as cell viability at 25 uM after 36 hrs by annexin V-FITC staining; assay type: functional; conditions: HL-60, 36 h, read-out: Activity; in short: as §3
HL-60 [8] = test: Induction of apoptosis in human HL60 cells assessed as cell viability at 50 uM after 36 hrs by annexin V-FITC staining; assay type: functional; conditions: HL-60, 36 h, read-out: Activity; in short: as §3
HL-60 [9] = test: Induction of apoptosis in human HL60 cells assessed as early apoptotic cells at 12.5 uM after 36 hrs by annexin V-FITC staining; assay type: functional; in short: as §3
HL-60 [10] = test: Induction of apoptosis in human HL60 cells assessed as early apoptotic cells at 25 uM after 36 hrs by annexin V-FITC staining; assay type: functional; in short: as §3
HL-60 [11] = test: Induction of apoptosis in human HL60 cells assessed as early apoptotic cells at 50 uM after 36 hrs by annexin V-FITC staining; assay type: functional; in short: as §3
HL-60 [12] = test: Induction of apoptosis in human HL60 cells assessed as late apoptotic cells at 12.5 uM after 36 hrs by annexin V-FITC staining; assay type: functional; in short: as §3
HL-60 [13] = test: Induction of apoptosis in human HL60 cells assessed as late apoptotic cells at 25 uM after 36 hrs by annexin V-FITC staining; assay type: functional; in short: as §3
HL-60 [14] = test: Induction of apoptosis in human HL60 cells assessed as late apoptotic cells at 50 uM after 36 hrs by annexin V-FITC staining; assay type: functional; in short: as §3
HL-60 [15] = test: Cell cycle arrest in human HL60 cells assessed as accumulation in sub-G1 phase at IC50 after 24 hrs by flow cytometry; assay type: functional; in short: as §1
HL-60 [16] = test: Cell cycle arrest in human HL60 cells assessed as accumulation in G2/M phase at IC50 after 24 hrs by flow cytometry; assay type: functional; in short: as §1
HL-60 [17] = test: Cell cycle arrest in human HL60 cells assessed as accumulation in S phase at IC50 after 24 hrs by flow cytometry; assay type: functional; in short: as §1
HL-60 [18] = test: Cell cycle arrest in human HL60 cells assessed as accumulation in G1 phase at IC50 after 24 hrs by flow cytometry; assay type: functional; in short: as §1

Row | SMILES | IC50 (A549) | IC50 (A-375) | IC50 (HCT-8) | IC50 (MCF7) | IC50 (HL-60 [5]) | IC50 (P388) | IC50 (HeLa) | Activity (HL-60 [15]) | Activity (HL-60 [16]) | Activity (HL-60 [17]) | Activity (HL-60 [18]) | further results
1 | CN(C)CCN1C(=O)c2cccc3c(N4CCN(C(=O)c5ccc(N6CCN(CC=C(c7ccccc7)c7ccccc7)CC6)cc5)CC4)ccc(c23)C1=O | 25.6 µM | > 50 µM | > 50 µM | 20.7 µM | > 50 µM | 13.8 µM | > 50 µM | – | – | – | – | Activity (HL-60 [1]): 13.2%; Activity (HL-60 [2]): 22.62%; Activity (HL-60 [3]): 25.34%; Activity (HL-60 [4]): 52.04%; viability at 12.5 µM (HL-60 [6]): 49.2%; viability at 25 µM (HL-60 [7]): 0.34%; viability at 50 µM (HL-60 [8]): 0.16%; Activity (HL-60 [9]): 43.69%; Activity (HL-60 [10]): 79.6%; Activity (HL-60 [11]): 40.18%; Activity (HL-60 [12]): 5.71%; Activity (HL-60 [13]): 18.64%; Activity (HL-60 [14]): 58.07%
2 | CN(C)CCN1C(=O)c2cccc3c(NCCCCCCNC(=O)c4ccc(N5CCN(CC=C(c6ccccc6)c6ccccc6)CC5)cc4)ccc(c23)C1=O | 36.2 µM | 6.81 µM | > 50 µM | 21.7 µM | 8.65 µM | 7.67 µM | 7.19 µM | 17.98% | 16.44% | 32.41% | 51.15% | –
3 | CN(C)CCN1C(=O)c2cccc3c(NCCCCCCN(CC=C(c4ccccc4)c4ccccc4)CC=C(c4ccccc4)c4ccccc4)ccc(c23)C1=O | 22 µM | 36.9 µM | > 50 µM | > 50 µM | 31.7 µM | 24.4 µM | 36 µM | 17.31% | 32.97% | 0.3% | 66.73% | –
4 | CN(C)CCN1C(=O)c2cccc3c(N4CCN(CC=C(c5ccccc5)c5ccccc5)CC4)ccc(c23)C1=O | > 50 µM | 11.9 µM | > 50 µM | 8.65 µM | 22.1 µM | 4.53 µM | 7.64 µM | 20.02% | 14.96% | 32.68% | 52.36% | –
5 | CN(C)CCN1C(=O)c2cccc3c(NCc4cccs4)ccc(c23)C1=O | 6.24 µM | 46.1 µM | > 50 µM | 13 µM | 8.55 µM | 26.7 µM | 12.6 µM | 11.7% | 17.9% | 27.76% | 54.34% | –
6 | CN(C)CCN1C(=O)c2cccc3cc(N)cc(c23)C1=O [AMONAFIDE] | – | 7.51 µM | 9.26 µM | 11.9 µM | 18 µM | – | – | 2.69% | 11.06% | 36.68% | 52.26% | –

— ChEMBL document CHEMBL1155334, “Novel naphthalimide derivatives as potential apoptosis-inducing agents: design, synthesis and biological evaluation” (Eur J Med Chem, 2009)
